Results taken from ChEMBL document CHEMBL1147646, “Novel benzofuran derivatives for PET imaging of beta-amyloid plaques in Alzheimer's disease brains” (J Med Chem, 2006).
One block for each compound: values may come before it. Activity calls are given as the source filed them. The rule behind the calls is not given here.

Tests used:
[1] = target: T1, Amyloid-beta precursor protein (Homo sapiens, UniProt P05067); test: Ability for neuropathological staining of amyloid plaque in human corpse AD brain temporal cortex; type: functional, tissue-based
In short: (§1)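 Postmortem temporal cortex from two AD cases, 5 µm paraffin serial sections deparaffinized in xylene/ethanol, washed in water then PBS, immersed in compound solution at various concentrations (50% ethanol in PBS above 0.5 mM), PBS wash 15 min, mounted; viewed by fluorescence microscopy (G-filter); serial sections immunostained for Aβ and tau with DAB.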

[2] = target: Microtubule-associated protein tau (Homo sapiens) (UniProt P10636); test: Ability for neuropathological staining of neurofibrillary tangles in human corpse AD brain temporal cortex
[3] = target: T1, Amyloid-beta precursor protein; test: Ability for neuropathological staining of cerebrovascular amyloid plaque in human corpse AD brain; type: functional; in short: as §1
[4] = target: T1, Amyloid-beta precursor protein; test: Labelling of accumulated amyloid plaque in Tg2576 transgenic mouse brain cerebral cortex expressing human APP after 30 mins; type: functional, tissue-based; settings: tested as the 11C-labelled form
[5] = target: T1, Amyloid-beta precursor protein; test: Displacement of [125I]IMPY from beta amyloid in human corpse AD brain
[6] = target: T1, Amyloid-beta precursor protein; test: Labelling of accumulated amyloid plaque in Tg2576 transgenic mouse brain hippocampus expressing human APP after 30 mins; type: functional, tissue-based; settings: tested as the 11C-labelled form
Mus musculus [7] = test: Ratio for drug uptake in iv dosed ddY mouse brain after 2 mins to after 30 mins; type: ADME, organism-based; settings: in vivo
[8] = Partition coefficient, log P at pH 7.4; type: physicochemical; settings: octanol/water
Mus musculus [9] = species: Mus musculus; test: %Compound removed from ddY mouse brain after 30 mins; type: ADME, organism-based; settings: in vivo, 0.5 h

T1 sequence (P05067 whole entry): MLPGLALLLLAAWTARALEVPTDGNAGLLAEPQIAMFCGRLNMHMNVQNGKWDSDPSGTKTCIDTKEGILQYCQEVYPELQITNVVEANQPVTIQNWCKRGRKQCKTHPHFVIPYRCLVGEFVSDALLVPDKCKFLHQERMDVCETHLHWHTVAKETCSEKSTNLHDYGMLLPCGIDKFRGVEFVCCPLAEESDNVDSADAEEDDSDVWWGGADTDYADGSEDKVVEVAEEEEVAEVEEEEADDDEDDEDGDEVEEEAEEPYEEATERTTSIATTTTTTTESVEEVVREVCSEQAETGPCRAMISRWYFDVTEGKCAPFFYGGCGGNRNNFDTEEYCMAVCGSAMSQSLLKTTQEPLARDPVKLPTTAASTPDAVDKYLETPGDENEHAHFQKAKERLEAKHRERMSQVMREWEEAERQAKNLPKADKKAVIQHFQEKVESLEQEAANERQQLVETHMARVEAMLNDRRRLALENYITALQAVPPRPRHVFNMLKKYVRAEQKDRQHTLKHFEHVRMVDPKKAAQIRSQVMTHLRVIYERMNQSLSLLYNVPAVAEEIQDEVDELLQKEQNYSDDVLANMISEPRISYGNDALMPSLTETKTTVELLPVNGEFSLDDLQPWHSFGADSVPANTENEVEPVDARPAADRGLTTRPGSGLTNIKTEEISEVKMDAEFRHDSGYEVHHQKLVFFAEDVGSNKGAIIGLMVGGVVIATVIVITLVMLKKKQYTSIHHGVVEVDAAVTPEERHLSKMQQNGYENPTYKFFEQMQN
Microtubule-associated protein tau (Homo sapiens), sequence (P10636 whole entry, looked up): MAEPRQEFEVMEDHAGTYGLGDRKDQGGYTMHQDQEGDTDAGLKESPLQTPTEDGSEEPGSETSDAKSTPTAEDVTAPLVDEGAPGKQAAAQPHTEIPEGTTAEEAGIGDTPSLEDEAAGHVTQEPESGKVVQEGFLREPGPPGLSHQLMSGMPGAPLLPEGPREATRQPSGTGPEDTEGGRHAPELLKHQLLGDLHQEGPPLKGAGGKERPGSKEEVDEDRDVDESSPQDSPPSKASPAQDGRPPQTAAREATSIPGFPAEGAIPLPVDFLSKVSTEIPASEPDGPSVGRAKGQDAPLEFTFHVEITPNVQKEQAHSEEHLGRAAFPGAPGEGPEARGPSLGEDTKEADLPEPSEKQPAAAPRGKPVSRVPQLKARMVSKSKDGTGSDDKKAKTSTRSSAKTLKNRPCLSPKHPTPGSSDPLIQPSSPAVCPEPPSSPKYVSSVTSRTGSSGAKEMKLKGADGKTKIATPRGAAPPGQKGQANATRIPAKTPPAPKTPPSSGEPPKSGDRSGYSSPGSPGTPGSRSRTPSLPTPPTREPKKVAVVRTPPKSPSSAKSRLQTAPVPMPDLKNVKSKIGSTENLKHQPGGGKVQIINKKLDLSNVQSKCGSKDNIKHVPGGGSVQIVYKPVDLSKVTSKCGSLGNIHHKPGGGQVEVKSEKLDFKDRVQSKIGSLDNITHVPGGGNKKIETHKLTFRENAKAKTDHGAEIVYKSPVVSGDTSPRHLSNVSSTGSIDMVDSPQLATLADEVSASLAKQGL

Ki [5]: 12 nM
SMILES: COc1ccc2oc(-c3ccc(N(C)C)cc3)cc2c1

Ki [5]: 2.8 nM
SMILES: CN(C)c1ccc(-c2cc3cc(O)ccc3o2)cc1

Ratio (Mus musculus [7]): 0.07
logD [8]: 2.36
washout (Mus musculus [9]): 90%
SMILES: [11CH3]Nc1ccc(-c2cc3cc(O)ccc3o2)cc1

The remaining lines, values behind:

SMILES: CNc1ccc(-c2cc3cc(O)ccc3o2)cc1
Activity [1]: Active
Activity [2]: Active
Activity [3]: Active
Activity [4]: Active
Ki [5]: 0.7 nM
Activity [6]: Active

SMILES: Nc1ccc(-c2cc3cc(O)ccc3o2)cc1
Ki [5]: 11.5 nM

SMILES: CNc1ccc(-c2cc3cc(OC)ccc3o2)cc1
Ki [5]: 1.3 nM

SMILES: COc1ccc2oc(-c3ccc(N)cc3)cc2c1
Ki [5]: 2.3 nM
